Experimental data as given in ChEMBL document CHEMBL3228012, “Actinomycin D oxazinones as improved antitumor agents” (1979).
Converted amounts (≈) assume the structure as drawn. The source made the active and inactive calls. The rule behind the calls is not given here. Starred links: 1 amine or outer side, 2 acyl side, 3 side chain; linkers in the order of their positions; H or OH if unused. Positions of bridges follow the written chain, without caps; N, C: chain ends. Non-standard residues stand in square brackets, D forms with d. Residues, ends and D or L forms follow the SMILES beside them. Chains are numbered I, II in the order given. Actinocin(1to9) = Cc1c2oc3c(C)ccc(C(=O)[*:2])c3nc-2c(C(=O)[*:1])c(N)c1=O; NMeV = CN[C@H](C(=O)O)C(C)C; Sar = CNCC(=O)O

Experiments:
P388 [1] = experiment: Antitumor activity against mouse P388 cells allografted in mouse BDF1 mouse assessed as survival time of mouse at 75 ug/kg, ip for 4 days (reference value: 11.5 days)
P388 [2] = experiment: Antitumor activity against mouse P388 cells allografted in mouse BDF1 mouse assessed as survival time of mouse at 150 ug/kg, ip for 4 days (reference value: 11.5 days)
P388 [3] = experiment: Antitumor activity against mouse P388 cells allografted in mouse BDF1 mouse assessed as increase in survival time of mouse at 150 ug/kg, ip for 4 days relative to untreated control; details: 96 h
P388 [4] = experiment: Antitumor activity against mouse P388 cells allografted in mouse BDF1 mouse assessed as increase in survival >50 days at 150 ug/kg, ip for 4 days
CCRF-CEM = experiment: Antitumor activity against human CCRF-CEM cells assessed as growth inhibition after 48 hrs; assay type: functional; details: read-out: ID50 (the source's name)
How it was run: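 Human leukemic lymphoblasts were grown in continuous spinner suspension culture. Compounds were exposed for 48 h. ID50 was taken as the concentration in ng/mL giving 50% growth inhibition.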

P388 [5] = experiment: Antitumor activity against mouse P388 cells allografted in mouse BDF1 mouse assessed as survival time of mouse at 50 ug/kg, ip for 4 days (reference value: 11.5 days)
P388 [6] = experiment: Antitumor activity against mouse P388 cells allografted in mouse BDF1 mouse assessed as increase in survival time of mouse at 50 ug/kg, ip for 4 days relative to untreated control; details: 96 h
P388 [7] = experiment: Antitumor activity against mouse P388 cells allografted in mouse BDF1 mouse assessed as increase in survival time of mouse at 75 ug/kg, ip for 4 days relative to untreated control; details: 96 h
P388 [8] = experiment: Antitumor activity against mouse P388 cells allografted in mouse BDF1 mouse assessed as increase in survival >50 days at 50 ug/kg, ip for 4 days
P388 [9] = experiment: Antitumor activity against mouse P388 cells allografted in mouse BDF1 mouse assessed as increase in survival >50 days at 75 ug/kg, ip for 4 days
Calf thymus DNA [10] = experiment: Binding affinity to calf thymus DNA in 0.15 M NaCl-0.01 M phosphate buffer at pH 7.3 at 37 degC incubated for 30 mins; details: Bos taurus
P388 [11] = experiment: Antitumor activity against mouse P388 cells allografted in mouse BDF1 mouse assessed as increase in survival >50 days at 300 ug/kg, ip for 4 days
Calf thymus DNA [12] = experiment: Binding affinity to calf thymus DNA in 0.15 M NaCl-0.01 M sodium phosphate buffer at pH 7.3 at 37 degC incubated for 30 mins; assay type: nucleic-acid assay; details: Bos taurus
How it was run: (§1)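 Compounds were mixed with calf thymus DNA, and binding was monitored by difference absorption spectra with and without DNA. Binding to DNA was judged from a bathochromic shift of λmax with hypochromicity.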

Calf thymus DNA [13] = experiment: Binding affinity to calf thymus DNA in 0.15 M NaCl-0.01 M sodium phosphate buffer at pH 7.3 at 37 degC incubated for 5 mins; assay type: nucleic-acid assay; details: Bos taurus
How it was run: as §1

P388 [14] = experiment: Antitumor activity against mouse P388 cells allografted in mouse BDF1 mouse assessed as increase in survival time of mouse at 300 ug/kg, ip for 4 days relative to untreated control; details: 96 h
Calf thymus DNA [15] = experiment: Binding affinity to calf thymus DNA in 0.01 M phosphate buffer at pH 7 at 20 degC incubated for 5 mins; assay type: nucleic-acid assay; details: Bos taurus
How it was run: as §1

P388 [16] = experiment: Antitumor activity against mouse P388 cells allografted in mouse BDF1 mouse assessed as complete suppression of tumor on day 307 at 150 ug/kg, ip for 4 days
P388 [17] = experiment: Antitumor activity against mouse P388 cells allografted in mouse BDF1 mouse assessed as survival time of mouse at 300 ug/kg, ip for 4 days (reference value: 11.5 days)

| SMILES | MST (P388 [1]) [days] | MST (P388 [2]) [days] | survival at 0.15 mg/kg (P388 [3]) [%] | Activity (P388 [4]) | IC50 (CCRF-CEM) [µg/mL] | MST (P388 [5]) [days] | survival at 0.05 mg/kg (P388 [6]) [%] | survival at 0.075 mg/kg (P388 [7]) [%] | Activity (P388 [8]) | Activity (P388 [9]) | Activity (Calf thymus DNA [10]) | Activity (P388 [11]) | Activity (Calf thymus DNA [12]) | Activity (Calf thymus DNA [13]) | survival at 0.3 mg/kg (P388 [14]) [%] | Activity (Calf thymus DNA [15]) | Percent increase in survival time vs untreated control at 0.15 mg/kg (P388 [3]) [%] | Activity (P388 [16]) | MST (P388 [17]) [days] |
| --- | --- | --- | --- | --- | --- | --- | --- | --- | --- | --- | --- | --- | --- | --- | --- | --- | --- | --- | --- |
| Cc1c2oc3c(C)ccc(C(=O)N[C@@H]4C(=O)N[C@H](C(C)C)C(=O)N5CCC[C@H]5C(=O)N(C)CC(=O)N(C)[C@@H](C(C)C)C(=O)O[C@@H]4C)c3nc-2c(C(=O)N[C@@H]2C(=O)N[C@H](C(C)C)C(=O)N3CCC[C@H]3C(=O)N(C)CC(=O)N(C)[C@@H](C(C)C)C(=O)O[C@@H]2C)c(N)c1=O [DACTINOMYCIN] (I: T[dV]P[Sar][NMeV] / II: T[dV]P[Sar][NMeV]; ester I:1-I:C, II:1-II:C; linker I:N-II:N via Actinocin(1to9)) | 30 | 8 | -31 | inactive | 0.01 (≈ 7.97 nM) | 28 | 141 | 149 | inactive | inactive |  |  |  |  |  |  |  |  |  |
| Cc1ccc(C(=O)N[C@@H]2C(=O)N[C@H](C(C)C)C(=O)N3CCC[C@H]3C(=O)N(C)CC(=O)N(C)[C@@H](C(C)C)C(=O)O[C@@H]2C)c2c1Oc1c(c(C(=O)N[C@@H]3C(=O)N[C@H](C(C)C)C(=O)N4CCC[C@H]4C(=O)N(C)CC(=O)N(C)[C@@H](C(C)C)C(=O)O[C@@H]3C)c3nc(CCC(=O)O)c(=O)oc3c1C)N2 |  |  |  |  | 0.028 (≈ 20.5 nM) |  |  |  |  |  | Active | inactive | Active | inactive | 159 | inactive |  |  |  |
| Cc1ccc(C(=O)N[C@@H]2C(=O)N[C@H](C(C)C)C(=O)N3CCC[C@H]3C(=O)N(C)CC(=O)N(C)[C@@H](C(C)C)C(=O)O[C@@H]2C)c2c1Oc1c(c(C(=O)N[C@@H]3C(=O)N[C@H](C(C)C)C(=O)N4CCC[C@H]4C(=O)N(C)CC(=O)N(C)[C@@H](C(C)C)C(=O)O[C@@H]3C)c3nc(C)c(=O)oc3c1C)N2 |  |  |  | inactive | 0.012 (≈ 9.16 nM) |  |  |  |  |  | Active |  | Active | inactive |  | inactive | 155 |  |  |
| CCc1nc2c(C(=O)N[C@@H]3C(=O)N[C@H](C(C)C)C(=O)N4CCC[C@H]4C(=O)N(C)CC(=O)N(C)[C@@H](C(C)C)C(=O)O[C@@H]3C)c3c(c(C)c2oc1=O)Oc1c(C)ccc(C(=O)N[C@@H]2C(=O)N[C@H](C(C)C)C(=O)N4CCC[C@H]4C(=O)N(C)CC(=O)N(C)[C@@H](C(C)C)C(=O)O[C@@H]2C)c1N3 | 29 | 35 |  |  | 0.012 (≈ 9.07 nM) |  |  | 152 |  | inactive | Active | inactive | Active | inactive | 126 | inactive | 204 | Active | 26 |
| Cc1ccc(C(=O)N[C@@H]2C(=O)N[C@H](C(C)C)C(=O)N3CCC[C@H]3C(=O)N(C)CC(=O)N(C)[C@@H](C(C)C)C(=O)O[C@@H]2C)c2c1Oc1c(c(C(=O)N[C@@H]3C(=O)N[C@H](C(C)C)C(=O)N4CCC[C@H]4C(=O)N(C)CC(=O)N(C)[C@@H](C(C)C)C(=O)O[C@@H]3C)c3ncc(=O)oc3c1C)N2 |  |  |  | inactive | 0.024 (≈ 18.5 nM) |  |  |  |  |  | Active |  | Active | inactive |  | inactive | 169 |  |  |
| Cc1ccc(C(=O)N[C@@H]2C(=O)N[C@H](C(C)C)C(=O)N3CCC[C@H]3C(=O)N(C)CC(=O)N(C)[C@@H](C(C)C)C(=O)O[C@@H]2C)c2c1Oc1c(c(C(=O)N[C@@H]3C(=O)N[C@H](C(C)C)C(=O)N4CCC[C@H]4C(=O)N(C)CC(=O)N(C)[C@@H](C(C)C)C(=O)O[C@@H]3C)c3nc(CC(=O)O)c(=O)oc3c1C)N2 |  |  |  | inactive | 0.012 (≈ 8.87 nM) |  |  |  |  |  | Active |  | Active | inactive |  | inactive | 140 |  |  |
